Screening data: PubChem, several laboratories
CYP2C19 inhib = inhibitors of human CYP2C19 | CYP2C19 Supersomes, luciferin-H EGE luminescence, 30 min | 96,000 compounds, 21% hits | P33261 | AID 778 | inhibition, % at 5 µM;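 active = CYP2C19 inhibition above a set limit at 5 µM in the primary screen, cut at about 50% in these data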;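 note: plate controls were negative control wells for no effect and 2.5 mM tranylcypromine positive control for full effect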
CYP2C19 act = cytochrome P450 2C19 (human) activation | 96,000 tested, under 10 active | activation factor at 5 µM | P33261 | recombinant CYP2C19, luciferin-H EGE luminescence; stronger effect = higher value; 0 = fully inhibited enzyme, 1 = untreated enzyme | AID 1025;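 active = activation factor of at least 2 at 5 µM in the primary screen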;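 note: 0 = wells with 2.5 mM tranylcypromine and 1 = vehicle-only wells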
Rev-RRE block = inhibitors of HIV-1 Rev-RRE RNA interaction | P05866 | Rev peptide-RRE RNA binding, FRET | inhibition, % at 8 µM | 97,000 compounds, 0.79% hits;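 active = inhibition above the screen-wide mean plus 3 SD, cut at about 35% in these data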;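 note: 0% = median DMSO wells and 100% = median Neomycin B control wells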
Target sequence (P05866 whole entry, looked up): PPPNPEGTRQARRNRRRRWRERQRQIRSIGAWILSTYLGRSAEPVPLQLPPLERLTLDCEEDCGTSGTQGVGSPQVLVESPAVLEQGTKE
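Assay system: Labelled RRE RNA duplex and labelled Rev peptide | Times: 5 min preincubation and 15 min binding, 25 °C | Detection: FRET, ex 480 nm, em 540 and 671 nm | Evaluation: % inhibition of FRET ratio versus controls | Benchmarks: DMSO wells as 0% and neomycin B wells as 100% inhibition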
CYP2C9 inh = inhibitors of human CYP2C9; P11712; inhibition, % at 5 µM; 96,000 compounds, 20% hits; CYP2C9 Supersomes, luciferin-H conversion, luminescence;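 active = blocking of liver enzyme CYP2C9 beyond about 50% at 5 µM, limit read from the data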
Target sequence (P11712 whole entry, looked up): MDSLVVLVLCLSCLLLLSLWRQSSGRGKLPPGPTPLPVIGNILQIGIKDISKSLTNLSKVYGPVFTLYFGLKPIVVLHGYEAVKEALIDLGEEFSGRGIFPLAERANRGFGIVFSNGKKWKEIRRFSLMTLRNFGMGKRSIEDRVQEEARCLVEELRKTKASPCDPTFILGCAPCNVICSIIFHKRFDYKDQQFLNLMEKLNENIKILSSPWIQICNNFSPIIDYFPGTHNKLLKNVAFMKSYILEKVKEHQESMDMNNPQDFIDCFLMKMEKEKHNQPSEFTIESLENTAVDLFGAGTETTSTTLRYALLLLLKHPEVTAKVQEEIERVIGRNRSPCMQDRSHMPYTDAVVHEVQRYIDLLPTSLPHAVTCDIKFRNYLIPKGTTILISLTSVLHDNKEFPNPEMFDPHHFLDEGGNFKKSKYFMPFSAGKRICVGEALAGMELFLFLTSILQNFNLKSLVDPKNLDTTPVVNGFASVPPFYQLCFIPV
CYP2C9 act = CYP2C9 (human) activation; P11712; recombinant CYP2C9, luciferin-H conversion, luminescence; stronger effect = higher value; factor 1 = untreated enzyme, 0 = blocked; activation factor at 5 µM; 96,000 compounds, 1.4% hits; AID 1024;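 active = activation factor of 2 or more for CYP2C9 at a 5 µM dose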;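 note: 0 = sulfaphenazole-blocked wells and 1 = vehicle-only wells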
Cav32 inh = blocks human Cav3.2 T-type calcium channel; AID 449739; 100,000 compounds, 4% hits; Cav3.2-expressing cells, Fluo-4 calcium fluorescence FDSS; stronger effect = lower value; O95180; B-score at 10 µM;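 active = single-dose well whose peak fluorescence ratio is a statistical outlier from its plate by either plate-standardised score or position-corrected B-score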
Active calls of the source: *; nt = no result shown; [ ] = remark or other dose. Only some compounds are listed: those with a hit (about 27% of all), similar ones and a draw of the others.

SMILES | CYP2C19 inhib | CYP2C19 act | Rev-RRE block | CYP2C9 inh | CYP2C9 act | Cav32 inh
Cc1ccc(C(=O)/C=C/Nc2ccccc2C(N)=O)cc1 | 26 | 0.7 | 2 | -2 | 1 | 0.038
C=CCc1cccc(/C=N/c2ncccc2O)c1O | -4 | 1 | 4 | -13 | 1.1 | -0.017
Cc1cc(C)n2nc(SCc3cc(=O)oc4ccc5ccccc5c34)nc2n1 | -6 | 1.1 | 3 | 6 | 0.9 | nt
O=C(CSc1nc(-c2ccccc2)c(-c2ccccc2)[nH]1)N1CCN(S(=O)(=O)c2ccccc2)CC1 | 86* | 0.1 | -1 | 80* | 0.2 | -6*
C=CCNS(=O)(=O)c1ccc(OC)c(C)c1 | 30 | 0.7 | 9 | -171 | 2.7* | 0.46
CC(SCC(=O)Nc1ccc(S(=O)(=O)N2CCCCC2)cc1)C(=O)O (stereo unspecified) | 7 | 0.9 | 2 | 56* | 0.4 | 0.33
O=C(C1CCN(c2nnc(-n3cccc3)s2)CC1)N1CCN(c2cccc(C(F)(F)F)c2)CC1 | 52* | 0.5 | 3 | 55* | 0.5 | -0.73
O=[N+]([O-])c1cc(S(=O)(=O)C(F)(F)F)ccc1Sc1nc2ccccc2[nH]1 | 90* | 0.1 | 2 | 76* | 0.2 | -4.5*
Cc1nnc(NC(=O)c2ccc3c(c2)C(=O)N(CCC(C)C)C3=O)s1 | 3 | 1 | 0 | 9 | 0.9 | 1.5
COC(=O)CCC(=O)OC1(C)C(=O)C=C2C=C(C3CC3)OC=C2C1=O (stereo unspecified) | nt | nt | nt | nt | nt | -0.3
NCCCCCc1nnc(SCc2ccc(Cl)cc2Cl)o1 | 61* | 0.4 | -5 | 37 | 0.6 | 2.2
CN(C)c1ccc(N/C=C/C(=O)c2ccccc2)cc1 | 99* | 0 | 19 | 73* | 0.3 | -2.7
C=CCNC(=O)c1onc(CSc2ccc(F)c(F)c2)c1C(=O)O | 44 | 0.6 | 7 | 77* | 0.2 | 0.11
CC(=O)CC(C)(C)n1nnc(-c2ccccc2)n1 | 62* | 0.4 | -1 | 12 | 0.9 | -0.068
Cn1c(=O)cc(OCC(=O)Nc2ccccn2)c2ccccc21 | 53* | 0.5 | 2 | 35 | 0.7 | 0.88
COc1cccc(NC(=O)CSc2nc(C)cs2)c1 | 82* | 0.2 | 2 | 24 | 0.8 | -0.52
O=[N+]([O-])c1ccccc1/C=N/Nc1nccnc1Cl | 28 | 0.7 | 6 | -3 | 1 | 0.34
Nc1nc(-c2ccc3ccccc3c2)c(C2(O)C(=O)Nc3c(Br)cc(F)cc32)s1 (stereo unspecified) | 92* | 0.1 | 8 | -12 | 1.1 | -1.2
COc1ccc(N(CC(=O)N2CCc3ccccc3C2)S(C)(=O)=O)cc1OC | 16 | 0.8 | 1 | -6 | 1.1 | 1.2
CCn1c(SCc2nc(-c3ccccc3)no2)nnc1-c1ccco1 | nt | nt | 1 | nt | nt | -0.45
NC(=O)Nc1ccc(F)cc1 | -3 | 1 | 7 | -3 | 1 | 0.63
Cc1cccc(NC(=O)/C(=C\c2ccco2)NC(=O)c2cccs2)c1 | 14 | 0.9 | 4 | 13 | 0.9 | -0.27
O=C(Cn1nnc(-c2ccc(Cl)cc2)n1)NC1CCN(Cc2ccccc2)CC1 | 16 | 0.8 | 7 | 20 | 0.8 | -5.9*
COc1cc2c(cc1OC)C1(Nc3c-2c(-c2ccccc2)nn3-c2ccccc2)C(=O)Nc2ccccc21 (stereo unspecified) | 3 | 1 | 12 | 60* | 0.4 | -1.4
CCOC(=O)Cc1nnc(NC(=O)c2ncn[nH]2)s1 | 1 | 1 | 11 | -3 | 1 | -0.28
SMILES | CYP2C19 inhib | CYP2C19 act | Rev-RRE block | CYP2C9 inh | CYP2C9 act | Cav32 inh
CN=C1S/C(=C\c2cccn2-c2cccc(Br)c2)C(=O)N1C | nt | nt | 7 | nt | nt | -0.78
CS(=O)(=O)N(CC(=O)NCc1ccc2c(c1)OCO2)Cc1ccc(Cl)cc1 | 79* | 0.2 | 3 | 81* | 0.2 | -2.7
COc1ccc(CCn2c(C)cc(C(=O)CSc3nc(N)cc(=O)[nH]3)c2C)cc1 | 23 | 0.8 | 3 | 8 | 0.9 | 0.51
O=S(=O)(NCc1ccc(Cl)cc1)c1cnc[nH]1 | 78* | 0.2 | 6 | 95* | 0 | 0.79
O=C(NCCc1ccc(Cl)cc1)C1CCN(c2cnccn2)CC1 | 52* | 0.5 | 1 | 66* | 0.3 | 0.39
COc1ccc(NC(=O)N(C2CCCCC2)C2CCN(C(C)C)CC2)c(OC)c1 | 3 | 1 | 3 | 5 | 0.9 | -0.019
CCO[C@@H]1OC(C(=O)NC2CC2)=C[C@H](c2ccc(Br)cc2)[C@H]1CCCO | nt | nt | nt | nt | nt | 0.64
CCOc1ccccc1NC1=C(Cl)C(=O)N(Cc2ccccc2)C1=O | 52* | 0.5 | 15 | 70* | 0.3 | -1.9
CCC(CC)C(=O)Nc1cccc(/C(C)=N\NC(=O)c2ccc(C)s2)c1 | 6 | 0.9 | 12 | 14 | 0.9 | -5.8*
COc1ccccc1CCn1cnc2c3cc(C)ccc3n(C)c2c1=O | 93* | 0.1 | 8 | 71* | 0.3 | -2.4
CCNc1nc(N)c(C(=C(C#N)C#N)c2ccccc2)s1 | 13 | 0.9 | 16 | 31 | 0.7 | 0.045
CC1(C)CN(c2ccccc2)N(Cc2ccc(F)cc2)C1=O | 60* | 0.4 | 8 | 13 | 0.9 | -1.1
CCOC(=O)CNC(=O)CSc1nc(N)cc(N)n1 | -3 | 1 | 1 | -14 | 1.1 | -0.16
N#Cc1nc(-c2ccccc2F)oc1NCCc1ccccn1 | 20 | 0.8 | nt | 21 | 0.8 | 1.3
O=S(=O)(c1ccccc1)N1CCN(c2nc3ccccc3s2)CC1 | 12 | 0.9 | 4 | -8 | 1.1 | 0.18
O=C(N1CCOCC1)N1CCN(c2ccccn2)CC1 | -7 | 1.1 | -1 | -12 | 1.1 | 0.26
COc1cc2c(cc1OC)-c1cc(NC3CCCCCCC3)nc(=O)n1CC2 | 38 | 0.6 | 18 | 51* | 0.5 | -1
O=C(c1nc2n(n1)C(c1ccc(Cl)cc1)C=C(c1ccccc1)N2)N1CCOCC1 (stereo unspecified) | 1 | 1 | 118*[fluorescence artefact?] | 12 | 0.9 | nt
O=C(O)C1CC(O)CN1C(=O)c1ccco1 (stereo unspecified) | -2 | 1 | 10 | -20 | 1.2 | 0.32
C=CCn1c(N)cc(=O)nc1SCC(=O)N1CCN(c2ccc(F)cc2)CC1 | 20 | 0.8 | 1 | 4 | 1 | -0.086
